Measurements as given in publication PMC8102310 (Cancer discovery, 2021).
Where two headings read alike, the source gives them in different places.

Assays:
[1] = system: androgen-dependent and castration resistant prostate cancer cell lines; conditions: ref [35], [54]; cited from earlier work
BRD4 bromodomain = BRD4 bromodomain (Homo sapiens, UniProt O60885); assay type: cell-based
BRD2, 3, 4, 9 and WDR9 = assay: Bromoscan assay of 32 bromodomains; conditions: at 1 μM; minimal binding
97 kinases = assay: Screen of 97 kinases; assay type: biochemical; conditions: at 10 μM
[2] = system: 44 receptors, enzymes and ion channels; assay: Safety screen of 44 receptors, enzymes and ion channels; assay type: biochemical; conditions: at 10 μM
VCaP = assay: Cell proliferation; assay type: cell-based; conditions: Homo sapiens, read-out: growth inhibition IC50
22Rv1 = assay: Cell proliferation; assay type: cell-based
LNCaP95 = assay: Cell proliferation; assay type: cell-based; conditions: LNCaP-95, read-out: growth inhibition IC50
[3] = system: AR negative, hormone independent, cell lines; assay: Cell proliferation; assay type: cell-based; conditions: read-out: growth inhibition IC50
[4] = system: JQ1 resistant 22Rv1 cells; assay: Cell proliferation in JQ1 resistant cells; assay type: cell-based; conditions: for resistance, resistant vs parental: JQ1 resistant 22Rv1 cells
Method in brief: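 For resistance, 22Rv1 cells were cultured for 6 months in escalating BET inhibitor (30 nM up to 500 nM) or in 0.1% DMSO vehicle. Dose was raised only when morphology, viability and growth were good and after at least two passages at the prior dose. Parental (vehicle-cultured) and resistant cells were then compared for proliferation IC50.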

22Rv1 cells [5] = assay: AR and C-MYC signaling; assay type: cell-based
LNCaP95 cells = assay: AR and C-MYC signaling; assay type: cell-based
22Rv1 cells [6] = assay: Chromatin immunoprecipitation of CBP, p300 and AR-FL at AR binding sites; assay type: cell-based; conditions: 500nM, 10nM dihydrotestosterone
C4–2 cells = assay: as above; assay type: cell-based; conditions: 500nM, 10nM dihydrotestosterone
22Rv1 mouse xenografts = assay: 22Rv1 mouse xenograft; assay type: in vivo
CP50c PDX = assay: CP50c patient-derived xenograft; assay type: in vivo, mouse
Method in brief: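 CP50c PDX was passaged twice in castrated mice, then fragments were grafted subcutaneously into castrated male NSG mice. Oral gavage dosing began at about 300–400 mm³, once daily, with 5% DMSO:95% methylcellulose (0.5% w/v) as vehicle or formulation. Volumes were taken every 2–3 days and grouped by 5-day intervals, n=6 per group. Growth was normalized to start, and time to 300% of starting volume served as the surrogate survival endpoint.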

LNCaP-Bic mouse = LNCaP-Bic mouse xenograft; assay type: in vivo
patients with mCRPC = assay: First in human phase I trial; assay type: in vivo

CNC(=O)Nc1ccc2c(c1)CC[C@@]21OC(=O)N(CC(=O)N(Cc2ccc(F)cc2)[C@@H](C)C(F)(F)F)C1=O [A-485]
cell death [1]: induce cell death

CC1=NN(c2ccc(C(=O)O)cc2)C(=O)/C1=C\c1ccc(-c2cc(C)c(C)cc2[N+](=O)[O-])o1 [C646]
cell death [1]: induce cell death

CO[C@H]1CC[C@H](n2c([C@@H]3CCCC(=O)N3c3ccc(F)c(F)c3)nc3cc(-c4c(C)noc4C)ccc32)CC1 [CCS1477]
IC50 (BRD4 bromodomain): 1060 nM
binding, % of control (BRD2, 3, 4, 9 and WDR9): 14–33 % of control
biochemical inhibitory activity (97 kinases): no biochemical inhibitory activity
biochemical inhibitory activity in safety screen [2]: no biochemical inhibitory activity
IC50 (VCaP): < 100 nM
IC50 (22Rv1; Homo sapiens, 22Rv1, read-out: growth inhibition IC50, 22Rv1): < 100 nM
IC50 (22Rv1; read-out: growth inhibition IC50, 22Rv1): 96 nM
IC50 (LNCaP95): < 100 nM
IC50 [3]: > 1000 nM
sensitivity of JQ1 resistant 22Rv1 cells to treatment ([4]; compared with parental): more sensitive
C-MYC protein expression (22Rv1 cells [5]; 22Rv1): reduced
expression of AR regulated genes (KLK2, KLK3 and TMPRSS2) (22Rv1 cells [5]; 48-hours): reduced
expression of AR regulated genes (KLK2, KLK3 and TMPRSS2) (LNCaP95 cells; 48-hours): reduced
C-MYC protein expression (LNCaP95 cells; LNCaP95): reduced
recruitment of CBP, p300 and AR-FL to AR binding sites (22Rv1 cells [6]): reduced the recruitment of CBP, p300 and AR-FL
recruitment of CBP, p300 and AR-FL to AR binding sites (C4–2 cells): reduced the recruitment of CBP, p300 and AR-FL
most effective tolerated dose (22Rv1 mouse xenografts; 22Rv1 xenograft): 20 mg/kg
concentration of CCS1477 in plasma and tumor (22Rv1 mouse xenografts; 24-hours after the last dose): undetectable
AR-FL, AR-V7 and C-MYC protein expression in tumors (22Rv1 mouse xenografts; after 7-days of treatment, all doses tested): reduced
plasma KLK3 concentrations (22Rv1 mouse xenografts; all doses): decrease
levels of CCS1477 in plasma or tumor (22Rv1 mouse xenografts; day 52): no detectable levels
tolerability (22Rv1 mouse xenografts; mouse, in vivo): well tolerated with no change in body weight or condition of the animals
tumor growth (22Rv1 mouse xenografts; oral, 10mg/kg QD, 20 mg/kg QD, 30 mg/kg QOD, vs vehicle): significantly (p=<0.001) impacted tumor growth
tumor growth inhibition after treatment stopped at 28-days (22Rv1 mouse xenografts; treatment stopped after 28-days): sustained until day 52
median time to 300% growth (CP50c PDX; 20 mg/kg once-daily, vehicle 38): 56 days
survival (time to 300% growth) (CP50c PDX; oral 20 mg/kg QD vs vehicle): significantly (p=<0.001) prolonged survival
tumor growth (CP50c PDX; oral 20 mg/kg QD vs vehicle): significantly (p=0.02) reduced tumor growth
tumor growth compared to enzalutamide (LNCaP-Bic mouse): significantly (p=<0.001) reduced tumor growth
plasma KLK3 (patients with mCRPC; Patient 1, 50 mg BD 3-days-on-and-4 days-off): initial fall in plasma KLK3 which then stabilized
biopsy protein expression post-dose vs pre-dose (IHC) (patients with mCRPC; Patient 1, 50 mg BD, 4-hours post dose): reduction in AR-V7 and C-MYC protein expression
biopsy protein expression post-dose vs pre-dose (IHC) (patients with mCRPC; Patient 2, 25 mg BD, 3-hours post dose): reduction in C-MYC and Ki67 protein expression

Cc1sc2c(c1C)C(c1ccc(Cl)cc1)=N[C@@H](CC(=O)OC(C)(C)C)c1nnc(C)n1-2 [JQ1]
IC50 (22Rv1; read-out: IC50 in parental 22Rv1 cells, parental cells, vehicle cultured): 60 nM
resistance, resistant vs parental [4]: > 100 fold
IC50 ([4]; read-out: IC50 in JQ1 resistant 22Rv1 cells, resistant cells): 7.3 µM

Cc1sc2c(c1C)C(c1ccc(Cl)cc1)=N[C@@H](CC(=O)Nc1ccc(O)cc1)c1nnc(C)n1-2 [OTX-015]
resistance, resistant vs parental [4]: > 100 fold

I-BET151
resistance, resistant vs parental [4]: > 100 fold
